Source: PMC4090938 (Molecular cell, 2014)

Assays:
[1] = system: Erk-MAP kinase in Grb2-/- mESCs; assay: Erk-MAP kinase activation; assay type: cell-based, mouse; details: SU5402 10 μM
Summary of the method: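 Grb2-/- mouse ES cells (line described previously) were transfected with Lipofectamine LTX. Constructs were WT or chimeric Grb2 in pCAGGS, driven by a β-actin promoter. Cells were selected with puromycin for 48 h before analysis.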

Ptpn11 = target: T1, Ptpn11 (Mus musculus, UniProt P35235); assay: FLAG IP of FLAG-tagged Grb2 constructs compared with Ptpn11 level in cell lysate; assay type: cell-based; details: Ptpn11 in FLAG IP versus cell lysate, mESCs; data not shown
T1 sequence (P35235 1-593): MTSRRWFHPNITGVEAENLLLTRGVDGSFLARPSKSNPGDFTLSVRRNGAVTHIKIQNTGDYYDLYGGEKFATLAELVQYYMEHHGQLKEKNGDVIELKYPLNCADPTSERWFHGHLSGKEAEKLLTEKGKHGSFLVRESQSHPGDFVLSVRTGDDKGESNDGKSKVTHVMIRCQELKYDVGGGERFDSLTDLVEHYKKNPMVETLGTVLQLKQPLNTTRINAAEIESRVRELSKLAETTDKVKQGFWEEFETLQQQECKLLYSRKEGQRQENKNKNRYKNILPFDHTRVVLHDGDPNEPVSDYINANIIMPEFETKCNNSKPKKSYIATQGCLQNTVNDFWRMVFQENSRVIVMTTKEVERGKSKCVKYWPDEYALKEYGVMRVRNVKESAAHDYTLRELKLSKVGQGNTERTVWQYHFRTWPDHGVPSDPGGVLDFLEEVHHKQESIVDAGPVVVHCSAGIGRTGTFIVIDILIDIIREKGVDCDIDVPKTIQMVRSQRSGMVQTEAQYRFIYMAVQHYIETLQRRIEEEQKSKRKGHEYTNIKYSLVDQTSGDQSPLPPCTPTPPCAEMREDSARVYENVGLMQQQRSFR

Grb2-/- mESCs = assay: mESC priming; assay type: cell-based, mouse; details: Grb2-/- mESCs expressing the construct; Nanog/Dnmt3b expression signature
Summary of the method: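 Grb2-/- mESCs were transfected (Lipofectamine LTX) with WT or chimeric Grb2 in pCAGGS under a β-actin promoter, then puromycin-selected for 48 h before analysis. Dnmt3b levels were quantified as mean ± standard deviation (n=3). Regular colonies were also immunostained for Nanog and Dnmt3b.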

effect on activation of Erk-MAP kinase by chGrb2(Ptpn11_pY580) or WT Grb2 [1] | Ptpn11 in the cell engaged (Ptpn11) | Compound | restoration of mESC priming (Grb2-/- mESCs)
blocked |  | Cc1c[nH]c(/C=C2\C(=O)Nc3ccccc32)c1CCC(=O)O [SU5402] | 
 | approximately 20% | WT Grb2: vector-derived FLAG-tagged wild-type Grb2 adaptor protein | reestablished
